HCV NS3 hel inh: inhibitors of HCV NS3 helicase, primary screen, biochemical, Cy5 molecular beacon fluorescence | 290,000 compounds, 0.56% hits | inhibition, % at 10.9 µM | NS3 helicase DNA unwinding | Hepatitis C virus NS3 helicase;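 active means inhibition above the mean of all tested compounds plus 3 SD, set per campaign, cut at about 35% in these data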
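Control set: DMSO versus 110 µM thioflavine S; Material: NS3 helicase fragment of HCV; Measured by: Cy5 fluorescence at 0 and 60 min, beacon hairpin quenching; Read-out basis: percent inhibition from t60/t0 fluorescence ratio; Times: reaction time 60 min, 25 °C; Repeats: single replicate; Compound dosing: single dose, 10.9 µM nominal final, DMSO 0.8% final.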
MLLE-PAM2 inh: inhibitors of PABP1 MLLE–PAM2 peptide binding, primary screen, biochemical, fluorescence polarization, FITC-PAM2, GST-MLLE; 360,000 compounds, 0.36% hits; Polyadenylate-binding protein 1 (Homo sapiens), P11940; inhibition, % at 20 µM; in the data active means inhibition above about 35%, passing the limit was not always enough
eIF4H inh: human eIF4H binding inhibitors, primary screen, translation initiation inhibitor project, biochemical, uHTS, fluorescence polarization. eIF4H fluorescence polarization binding assay. AID 2012, 2009. inhibition, % at 35 µM. 290,000 compounds, 0.94% hits;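 further: calls also rest on retests at 20 µM and on dose response follow-up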
ZTA DNA inh: blocks Epstein-Barr virus ZTA, an EBNA-1 counter-screen. P03206. ZTA-DNA binding, fluorescence polarization. inhibition, % at 11 µM. 320,000 compounds, 0.15% hits. AID 2234; in the data active means inhibition above about 33%
Target sequence (P03206 whole entry, looked up): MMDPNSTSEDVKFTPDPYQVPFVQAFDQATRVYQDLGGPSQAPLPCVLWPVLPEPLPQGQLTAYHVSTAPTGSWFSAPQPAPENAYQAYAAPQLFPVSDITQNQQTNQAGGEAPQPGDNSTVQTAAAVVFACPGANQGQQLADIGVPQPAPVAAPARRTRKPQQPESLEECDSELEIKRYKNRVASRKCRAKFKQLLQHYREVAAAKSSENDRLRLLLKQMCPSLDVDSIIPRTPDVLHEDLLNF
EBNA-1 inhibitor: EBNA-1 DNA-binding inhibitors, primary screen, biochemical, fluorescence polarization | 300,000 compounds, 0.34% hits | inhibition, % at 14.8 µM; in the data active means inhibition above about 28%
PABP FP inh: PABP poly(A) RNA binding inhibitors, primary screen, biochemical, fluorescence polarization, uHTS | Polyadenylate-binding protein 1 (Homo sapiens), P11940 | inhibition, % at 35 µM | 290,000 compounds, 1% hits;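 further: calls also rest on retests at 20 µM and on dose response follow-up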
NS3 helicase cf: HCV NS3 helicase inhibitors, retest, confirmation, biochemical, Cy5 molecular beacon fluorescence, triplicate; shares compounds with HCV NS3 hel inh; NS3 helicase DNA unwinding; inhibition, % at 10.9 µM; 1,600 compounds, 31% hits; AID 1943, 2009;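 active means inhibition above the mean of all tested compounds plus 3 SD, cutoff set per campaign, cut at about 36% in these data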
DNA FID counter: compounds displacing fluorescent DNA intercalator, artefact control for HCV NS3 helicase inhibitor project, biochemical, FID fluorescence, triplicate | shares compounds with HCV NS3 hel inh | DNA fluorescent intercalator displacement | inhibition, % at 7.9 µM | 1,600 compounds, 4% hits; in the data active means inhibition above about 37%;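 further: higher means more displacement of ethidium bromide from the DNA hairpin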
DNA FID DR: compounds displacing fluorescent intercalator from DNA, dose response, counter-screen for HCV NS3 helicase inhibitor project, biochemical, fluorescence | fluorescent intercalator displacement from DNA | shares compounds with HCV NS3 hel inh | 120 tested, under 10 active | IC50, µM
Large screens that a line does not name were inactive (follow-up assays come after a bar, where shown). Sampled rows, rich in hits. Any-hit rate of the full collection: about 2.1%. Unless noted, how the calls were made is not given here.

COc1ccc(/C=N/NC(=O)CCN2CCN(c3ccccc3)CC2)c(OC)c1OC	none
CCOC(=O)C1C(=O)NC(c2ccccc2)=NC1c1ccc(O)c(OC)c1 (configuration not stated)	HCV NS3 hel inh 56 | NS3 helicase cf inactive | DNA FID counter inactive
COc1ccc(-c2nc3c(c(SCC(=O)Nc4cccc(O)c4)n2)Cc2c(CO)cnc(C)c2O3)cc1	HCV NS3 hel inh 70 | NS3 helicase cf inactive | DNA FID counter inactive
CCOC(=O)N1CCN(C(=O)CSCc2nc(-c3ccccc3C)oc2C)CC1	none
CC(C)OCCCN1CC(=O)N2C(c3ccccc3)c3[nH]c4ccccc4c3C[C@H]2C1=O (some centres not stated)	none
CC(=O)Nc1cccc(-c2nc3ccccc3s2)c1	none
O=[N+]([O-])c1cc2c(cc1C=Nc1ccccc1)OCO2	none
Cc1cc(N2C(=O)C(=O)/C(=C(/O)c3ccc(F)cc3)C2c2ccc(Cl)cc2)no1 (configuration not stated)	HCV NS3 hel inh 43 | NS3 helicase cf 68 | DNA FID counter inactive
C=CCOc1ccc(C2/C(=C(\O)c3ccc4c(c3)OCCO4)C(=O)C(=O)N2CCCN2CCOCC2)cc1 (configuration not stated)	HCV NS3 hel inh 50 | NS3 helicase cf inactive | DNA FID counter inactive
CCCCn1c(N)c(N(CCC(C)C)C(=O)CCCc2nc3ccccc3s2)c(=O)[nH]c1=O	HCV NS3 hel inh 38 | NS3 helicase cf inactive | DNA FID counter inactive
NC(=S)N/N=C/c1ccc2cccc(OCc3ccccc3)c2n1	HCV NS3 hel inh 39 | NS3 helicase cf inactive | DNA FID counter inactive
ClCc1csc(N/N=C/c2cccs2)n1	HCV NS3 hel inh 43 (no result: MLLE-PAM2 inh) | NS3 helicase cf inactive | DNA FID counter inactive
COc1ccc(CCn2c(O)cc3nn(-c4nc5ccccc5s4)c(=O)c-3c2C)cc1	HCV NS3 hel inh 46, eIF4H inh 68, PABP FP inh 64 | NS3 helicase cf 78 | DNA FID counter inactive
CCOc1cccc(C(=O)Nc2ccc(N(CC)CC)cc2)c1	none
N=c1c(S(=O)(=O)c2ccc(Br)cc2)cc2c(=O)n3ccccc3nc2n1Cc1ccccc1	none
COC(=O)CC(N)c1ccc(Br)cc1 (configuration not stated)	none
Fc1ccc(NC(=S)N/N=C/c2ccc(F)c(F)c2)cc1	none
CCC1(C)NC(=O)N(CC(=O)Nc2sc3c(c2C(=O)OC)CCCCC3)C1=O (configuration not stated)	none
O=C1NN(c2ccccc2)C(=O)C1=Cc1ccccc1O	none (no result: HCV NS3 hel inh, eIF4H inh, ZTA DNA inh, EBNA-1 inhibitor, PABP FP inh)
CCC(c1c(C)n(C)n(-c2ccccc2)c1=O)c1c(C)n(C)n(-c2ccccc2)c1=O	HCV NS3 hel inh 39 | NS3 helicase cf inactive | DNA FID counter inactive
CCn1c(SCC(=O)NNC(=O)c2ccccc2)nnc1-c1ccco1	none
Cc1cc(F)ccc1S(=O)(=O)Nc1ncnc2sc3c(c12)CCC3	HCV NS3 hel inh 39 | NS3 helicase cf inactive | DNA FID counter inactive
Cc1cccc(NC(=O)C2SC(=Nc3c(C)cccc3C)C(C(=O)N3CCOCC3)=C2N)c1 (configuration not stated)	none
CC1CCC(NC(=O)CCS(=O)(=O)c2ccc3c(c2)CCN3C(=O)C2CC2)CC1 (configuration not stated)	none
COc1cc(/C=C2\SC(=O)N(CC(=O)Nc3ccc(C)cc3)C2=O)cc(Cl)c1OCC(=O)O	HCV NS3 hel inh 43, eIF4H inh 89 | NS3 helicase cf 62 | DNA FID counter inactive
COc1cccc(C2c3[nH]c4ccccc4c3C[C@H]3C(=O)N(CCCOC(C)C)CC(=O)N23)c1 (some centres not stated)	HCV NS3 hel inh 85 | NS3 helicase cf inactive | DNA FID counter inactive
Cc1cc(C(=O)Cn2ncc(Cl)c(Cl)c2=O)c(C)n1CC(F)(F)F	HCV NS3 hel inh 57 | NS3 helicase cf inactive | DNA FID counter inactive
OCc1cc(Br)ccc1OCc1nc2ccccc2s1	HCV NS3 hel inh 38 | NS3 helicase cf inactive | DNA FID counter inactive
COc1ccc(S(=O)(=O)/N=C2/NC(=O)/C(=C\c3ccco3)S2)cc1	HCV NS3 hel inh 37 | NS3 helicase cf 60 | DNA FID counter inactive
Cc1ccc2c(Cl)cc(Cl)c(OCC(=O)NC3CCS(=O)(=O)C3)c2n1 (configuration not stated)	none
CN(C)CCCN1c2ccc3ccccc3c2Sc2cccc(Cl)c21	none (no result: HCV NS3 hel inh, eIF4H inh, ZTA DNA inh, EBNA-1 inhibitor, PABP FP inh)
COc1ccc(OCC(=O)Nc2cccc3ncccc23)cc1	none
O=C(CSc1nc2c([nH]c3ccccc32)c(=O)n1-c1ccccc1)N1CCOCC1	none
CCOC(=O)c1c(S(=O)(=O)NCCc2ccc(OC)c(OC)c2)c(C)n(C)c1C	HCV NS3 hel inh 39 | NS3 helicase cf inactive | DNA FID counter inactive
CCCSCCCNC(=O)c1ccc(NC(=O)C2=CSCCO2)cc1	none
CCc1nnc(NC(=O)CSc2nc(C)nc3c2c(=O)n(C)c(=O)n3C)s1	none
COc1ccc(S(=O)(=O)/N=C2/NC(=O)/C(=C/c3ccco3)S2)cc1	HCV NS3 hel inh 37 | NS3 helicase cf 78 | DNA FID counter inactive | DNA FID DR inactive
COc1ccc(-n2nc3ccc(N)cc3n2)cc1Cl	HCV NS3 hel inh 37, eIF4H inh 55, PABP FP inh 15 | NS3 helicase cf inactive | DNA FID counter inactive
CCCOc1cccc(C2/C(=C(\O)c3ccc4c(c3)OCCO4)C(=O)C(=O)N2CCCn2ccnc2)c1 (configuration not stated)	HCV NS3 hel inh 41 | NS3 helicase cf inactive | DNA FID counter inactive
Cc1ccc(-n2nc3ccc(N)cc3n2)cc1C	HCV NS3 hel inh 70 | NS3 helicase cf inactive | DNA FID counter inactive
CC(=O)c1ccc(OCCCC(=O)Nc2ccc(S(=O)(=O)N3CCOCC3)cc2)cc1	none (no result: HCV NS3 hel inh, eIF4H inh, PABP FP inh)
COc1cccc(C(C)=NNc2ccc([N+](=O)[O-])cc2[N+](=O)[O-])c1OC	none (no result: HCV NS3 hel inh, eIF4H inh, ZTA DNA inh, EBNA-1 inhibitor, PABP FP inh)
